Hits are enriched below; roughly 3.1% of the tested compounds scored in any of these assays.
CSN inh: inhibitors of human CSN-mediated cullin deneddylation; Q92905; Purified CSN, SCF-Nedd8-OG deneddylation, fluorescence polarization; inhibition, % at 12.5 µM; 0.38% of 360,000 active; AID 651999;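 active = pattern-corrected inhibition above about 35%, with an unprinted fluorescence ratio check between 0.5 and 1.5, limit read from the data, passing the limit was not always enough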;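 also: 0% = enzyme with substrate and 100% = substrate without enzyme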
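Assay system: purified human Csn5 enzyme expressed in HEK293T cells; measure: % inhibition; also added: SCFSkp2-Nedd8OG substrate at 10 nM final; technique: fluorescence polarization; times: reaction 90 min, room temperature; medium: Tris buffer pH 7.5, NaCl, DTT, Tween-20, trehalose, ovalbumin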
LEDGF integ inh: blocks HIV-1 LEDGF/p75-dependent DNA integration; inhibition, % at 3.7 µM; 0.64% of 370,000 active; TR-FRET IN-LEDGF/p75 DNA integration, Eu/Cy5; AID 743269;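 active = inhibition above the screen-wide mean plus 3 SD, cut at about 13% in these data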;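 also: signal is the Cy5 over europium emission ratio at 671 and 618 nm; 0% = plate median of compound wells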
UHRF1 MBD2 ctr: human UHRF1 methylated DNA binding inhibitors | UHRF1 binding to methylated oligo, TR-FRET | Q96T88 | inhibition, % at 4.4 µM | 0.75% of 370,000 active; in the data active = inhibition above about 21%;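 also: UHRF1 SRA domain binding a hemimethylated CpG hairpin DNA probe; 0% = median of test compound wells and 100% = reference inhibitor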
rCAG binder-1: r(CAG) repeat RNA binding. TO-PRO-1 dye displacement fluorescence. inhibition, % at 3 µM. 1.3% of 370,000 active. AID 651821;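 active = inhibition above the plate cutoff, the mean of all test compounds on that plate plus 3 SD, cut at about 35% in these data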;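 also: 0% = DMSO alone and 100% = 100 µM mitoxantrone as full dye displacement; higher means more dye released from RNA so lower well fluorescence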
MBD2 DNA inh: inhibitors of human MBD2 binding to methylated oligonucleotide; inhibition, % at 4.4 µM; TR-FRET; 0.31% of 370,000 active; Q9UBB5; in the data active = inhibition above about 13%
Target sequence (Q9UBB5 whole entry, looked up): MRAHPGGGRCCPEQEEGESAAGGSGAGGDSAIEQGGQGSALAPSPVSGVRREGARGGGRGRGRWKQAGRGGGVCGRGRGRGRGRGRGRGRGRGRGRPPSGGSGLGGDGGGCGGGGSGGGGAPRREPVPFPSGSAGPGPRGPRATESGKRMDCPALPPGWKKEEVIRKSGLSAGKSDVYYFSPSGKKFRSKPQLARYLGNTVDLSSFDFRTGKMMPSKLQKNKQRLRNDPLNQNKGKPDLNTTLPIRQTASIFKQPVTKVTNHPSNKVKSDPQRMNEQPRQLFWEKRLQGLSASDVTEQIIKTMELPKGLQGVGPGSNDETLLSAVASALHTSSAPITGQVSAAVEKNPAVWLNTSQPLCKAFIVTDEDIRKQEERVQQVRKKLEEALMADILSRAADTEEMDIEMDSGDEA
ATG4B inhibitor: ATG4B (human) cysteine protease inhibition | AID 504462 | 0.51% of 340,000 active | inhibition, % at 8.33 µM | ATG4B cleavage of LC3-PLA2, NBD-HPC fluorescence, 1 h | Q9Y4P1; in the data active = inhibition above about 40%
rCAG bind conf: r(CAG) RNA repeat binding, confirmation. inhibition, % at 3 µM. TO-PRO-1 dye displacement fluorescence. 70% of 4,300 active. shares compounds with rCAG binder-1;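 active = inhibition above a per-plate cutoff, the mean inhibition of sample wells plus 3 SD, cut at about 35% in these data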;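 also: loss of TO-PRO-1 fluorescence as compound displaces dye from 1x1 AA loop RNA; 0% = DMSO only wells and 100% = 100 µM mitoxantrone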
DNA CAG counter: counter-screen for rCAG RNA binders: DNA CAG dye complex inhibitors. inhibition, % at 3 µM. shares compounds with rCAG binder-1. d(CAG) DNA oligo TO-PRO-1 dye displacement, fluorescence. 94% of 4,300 active;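 active = inhibition above its plate's cutoff, the mean test-well inhibition plus 3 SD, cut at about 4.8% in these data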;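 also: 0% = DNA dye mix with DMSO and 100% = 100 µM mitoxantrone; hits displace the dye from DNA and so lower well fluorescence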
dCAG dye DR: disrupts DNA CAG TO-PRO-1 complex in dose response | shares compounds with rCAG binder-1 | DNA CAG/GTC duplex TO-PRO-1 dye displacement fluorescence | IC50, µM | 20% of 250 active | AID 686960; in the data active = IC50 below about 10 µM
dCAG DNA bind: inhibits DNA CAG/GTC TO-PRO-1 complex, rCAG binder counter-screen; shares compounds with rCAG binder-1; d(CAG) DNA duplex TO-PRO-1 dye displacement, fluorescence; IC50, µM; 80% of 30 active; AID 720649
rCAG binder-2: molecules binding r(CAG) RNA repeats, late stage dose response | shares compounds with rCAG binder-1 | r(CAG) RNA TO-PRO-1 dye displacement, fluorescence | IC50, µM | 100% of 30 active | AID 720651
* marks the source's active call; other numbers are inactive results. Unless noted, no rule for the calls is given here.

How did CC12CC(c3ccccc3O1)C(C(=O)OCc1ccccc1)C(=O)N2 (stereo not drawn) do in these assays?
CSN inh: -7; LEDGF integ inh: 1; UHRF1 MBD2 ctr: -2; rCAG binder-1: -7; MBD2 DNA inh: 1; ATG4B inhibitor: -3

What do the screens show for `CC(=O)Nc1ccc(N=Cc2c(O)n(Cc3ccco3)c(=O)[nH]c2=O)cc1`?
CSN inh: 2; LEDGF integ inh: 2; UHRF1 MBD2 ctr: 6; rCAG binder-1: 8; MBD2 DNA inh: 8; ATG4B inhibitor: 1

How did CC(C)(C)NC(=O)CN1C(=O)[C@@H](Cc2c[nH]c3ccccc23)N=C(c2ccccc2)c2ccccc21 do in these assays?
LEDGF integ inh: 5; UHRF1 MBD2 ctr: -4; rCAG binder-1: 5; MBD2 DNA inh: -1

Results for c1ccc(Cc2cnc(N3CCNCC3)nc2)cc1 ?
LEDGF integ inh: -12; UHRF1 MBD2 ctr: 0; rCAG binder-1: 2; MBD2 DNA inh: 0

What do the screens show for `CC(C)c1ccc(-n2c(O)c(/C=N/NC(=O)c3ccncc3)c(=O)[nH]c2=O)cc1`?
CSN inh: 1; LEDGF integ inh: 1; UHRF1 MBD2 ctr: -2; rCAG binder-1: 24; MBD2 DNA inh: -1; ATG4B inhibitor: -4

How did CC/C(=N\NC(=O)c1ccccc1O)c1c(O)n(C2CCCCC2)c(=O)[nH]c1=O do in these assays?
CSN inh: 1; LEDGF integ inh: -5; UHRF1 MBD2 ctr: -3; rCAG binder-1: 59*; MBD2 DNA inh: -8; ATG4B inhibitor: 0; rCAG bind conf: 72*; DNA CAG counter: 29*; dCAG dye DR: 2.8*; dCAG DNA bind: 2.4*; rCAG binder-2: 0.99*

Results for O=C(N/N=C/c1c(O)n(C2CCCCC2)c(=S)[nH]c1=O)c1ccccc1O ?
CSN inh: 3; LEDGF integ inh: -2; UHRF1 MBD2 ctr: -1; rCAG binder-1: 45*; MBD2 DNA inh: 3; ATG4B inhibitor: -3; rCAG bind conf: 90*; DNA CAG counter: 67*

Results for COC1C(OC(=O)c2ccc(C)[nH]2)C(O)C(Oc2ccc3c(O)c(NC(=O)c4ccc(O)c(CC=C(C)C)c4)c(=O)oc3c2Cl)OC1(C)C (stereo not drawn) ?
CSN inh: -4; LEDGF integ inh: -1; UHRF1 MBD2 ctr: 1; rCAG binder-1: 77*; MBD2 DNA inh: 5; ATG4B inhibitor: 39; rCAG bind conf: 89*; DNA CAG counter: 70*

How did O=C1C2CC=CCC2C(=O)N1SC(Cl)(Cl)Cl (stereo not drawn) do in these assays?
LEDGF integ inh: 1; UHRF1 MBD2 ctr: 4; rCAG binder-1: 5; MBD2 DNA inh: 0

Results for O=C(N/N=C/c1c(O)n(Cc2ccco2)c(=O)[nH]c1=O)c1ccccc1O ?
CSN inh: 27; LEDGF integ inh: 13; UHRF1 MBD2 ctr: 12; rCAG binder-1: 58*; MBD2 DNA inh: 3; ATG4B inhibitor: 4; rCAG bind conf: 66*; DNA CAG counter: 27*

Results for CNC(=S)NC1CC2CCCC(C1)N2CC(C)C (stereo not drawn) ?
CSN inh: -5; LEDGF integ inh: 1; UHRF1 MBD2 ctr: 0; rCAG binder-1: 1; MBD2 DNA inh: -4; ATG4B inhibitor: -3

Results for C[C@H]1CN([C@@H](C)CO)C(=O)CCCn2cc(nn2)CO[C@@H]1CN(C)C(=O)Oc1cccc2ccccc12 ?
LEDGF integ inh: -2; UHRF1 MBD2 ctr: -2; rCAG binder-1: 2; MBD2 DNA inh: -4

Screening data: PubChem, several laboratories
